Experiment: Plasma triptorelin concentration
Format: in vivo, Chinese children
Details: human, im, 15 mg, SD
In short: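 Children with CPP (age-limited, ≥20 kg) received 15 mg of the test compound's pamoate salt (delivering 11.25 mg) by intramuscular injection into the upper outer buttock on day 1 and months 3, 6 and 9. Sparse plasma sampling was done pre-dose, 4 h post-injection on day 1, at month 3 (pre-dose) and at month 6. Concentrations were measured by validated LC-MS/MS and reported as means.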

- level at 4 h: 0.0476 ± 0.0239 µg/mL
SMILES: CC(C)C[C@H](NC(=O)[C@@H](Cc1c[nH]c2ccccc12)NC(=O)[C@H](Cc1ccc(O)cc1)NC(=O)[C@H](CO)NC(=O)[C@H](Cc1c[nH]c2ccccc12)NC(=O)[C@H](Cc1c[nH]cn1)NC(=O)[C@@H]1CCC(=O)N1)C(=O)N[C@@H](CCCNC(=N)N)C(=O)N1CCC[C@H]1C(=O)NCC(N)=O [triptorelin]
